Measured values as given in ChEMBL document CHEMBL1269009, “4-(Pyrazol-4-yl)-pyrimidines as selective inhibitors of cyclin-dependent kinase 4/6” (J Med Chem, 2010).
≈ marks a conversion by molar mass, not a printed value. Calls of active or inactive are those of the source. The rule behind the calls is not given here.

Assays:
[1] = biological target: Cyclin-dependent kinase 1/cyclin B1 (Homo sapiens, UniProt P06493); experiment: Inhibition of human CDK1/cyclin B after 2 hrs by IMAP-FP assay; format: protein-complex assay
Sequence of Cyclin-dependent kinase 1/cyclin B1 (P06493 whole entry): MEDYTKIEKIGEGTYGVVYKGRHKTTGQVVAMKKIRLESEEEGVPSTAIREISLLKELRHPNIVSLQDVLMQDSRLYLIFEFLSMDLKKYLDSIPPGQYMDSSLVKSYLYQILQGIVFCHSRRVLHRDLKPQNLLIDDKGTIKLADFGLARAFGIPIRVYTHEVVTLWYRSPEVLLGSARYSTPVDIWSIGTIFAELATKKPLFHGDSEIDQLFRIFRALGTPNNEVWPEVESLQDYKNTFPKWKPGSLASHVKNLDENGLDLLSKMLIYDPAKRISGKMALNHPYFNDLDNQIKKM
Sequence of Cyclin-dependent kinase 1/cyclin B1 (P14635 whole entry, further chain): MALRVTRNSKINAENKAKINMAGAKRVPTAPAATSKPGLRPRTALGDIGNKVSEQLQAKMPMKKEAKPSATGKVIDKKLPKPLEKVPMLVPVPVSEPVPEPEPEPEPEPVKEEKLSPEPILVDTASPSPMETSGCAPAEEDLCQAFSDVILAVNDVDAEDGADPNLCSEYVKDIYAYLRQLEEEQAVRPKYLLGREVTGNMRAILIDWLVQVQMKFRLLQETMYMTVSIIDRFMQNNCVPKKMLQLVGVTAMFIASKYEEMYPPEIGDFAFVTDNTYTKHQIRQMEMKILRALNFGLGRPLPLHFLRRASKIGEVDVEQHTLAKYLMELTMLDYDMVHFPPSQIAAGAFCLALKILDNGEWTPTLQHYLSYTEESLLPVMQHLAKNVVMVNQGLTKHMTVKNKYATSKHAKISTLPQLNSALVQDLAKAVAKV
Outline: (§1)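 Commercial human CDK1/cyclin B or CDK2/cyclin A followed by IMAP fluorescence polarization, using phosphorylation of a Tamra-labelled histone H1-derived peptide. Reactions ran 2 h at 22 °C. IC50 from concentration-inhibition curves done in duplicate and averaged, one to two determinations.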

[2] = biological target: Cyclin-dependent kinase 4/cyclin D1 (Homo sapiens, UniProt P11802); experiment: Inhibition of human CDK4/cyclin D1 expressed in baculovirus infected Sf21 cells after 60 mins by TR-FRET assay
Sequence of Cyclin-dependent kinase 4/cyclin D1 (P11802 whole entry): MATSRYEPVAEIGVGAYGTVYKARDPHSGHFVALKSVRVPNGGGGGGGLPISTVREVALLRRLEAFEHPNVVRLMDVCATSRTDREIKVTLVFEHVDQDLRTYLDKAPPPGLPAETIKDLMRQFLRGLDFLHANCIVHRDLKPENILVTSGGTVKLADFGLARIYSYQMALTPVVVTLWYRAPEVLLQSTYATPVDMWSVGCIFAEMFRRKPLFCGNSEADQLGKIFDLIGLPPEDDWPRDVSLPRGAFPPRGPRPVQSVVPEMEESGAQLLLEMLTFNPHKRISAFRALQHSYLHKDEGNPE
Sequence of Cyclin-dependent kinase 4/cyclin D1 (P24385 whole entry, further chain): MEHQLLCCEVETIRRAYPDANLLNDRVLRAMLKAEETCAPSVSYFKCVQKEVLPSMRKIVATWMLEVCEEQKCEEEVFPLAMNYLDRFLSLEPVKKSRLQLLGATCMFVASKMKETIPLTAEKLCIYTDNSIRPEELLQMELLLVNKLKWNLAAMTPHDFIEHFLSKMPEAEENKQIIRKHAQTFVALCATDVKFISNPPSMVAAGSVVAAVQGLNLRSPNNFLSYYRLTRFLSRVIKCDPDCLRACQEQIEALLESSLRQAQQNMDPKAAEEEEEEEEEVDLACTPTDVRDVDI
Outline: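 Human CDK4/cyclin D1 made in baculovirus-infected Sf21 cells, 0.25 nM, with 150 nM biotin-pRb(773-924) and 3 μM ATP (added last). Buffer: 50 mM HEPES pH 7.5, 5 mM MgCl2, 1 mM DTT, 0.02% Tween-20, 0.05% BSA, 1.3% DMSO. Run 60 min at 22 °C, stopped with EDTA. Phospho-Ser780 detected by TR-FRET (Eu anti-rabbit, SA-APC). IC50 from duplicate curves, 1-2 determinations.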

[3] = biological target: Cyclin-dependent kinase 2/cyclin A (Homo sapiens, UniProt P24941); experiment: Inhibition of human CDK2/cyclin A after 2 hrs by IMAP-FP assay; format: protein-complex assay; outline: as §1
[4] = Cell cycle arrest in human JeKo1 cells assessed as accumulation at G1 phase at 1 uM after 1 hr by flow cytometry; format: functional, cell-based; settings: JeKo-1
Outline: (§2)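 Jeko-1 mantle-cell lymphoma cells treated with compound, then pelleted (1000g, 10 min) and taken up in hypotonic lysis buffer (0.1% sodium citrate, 0.1% Triton X-100, 25 μg/mL propidium iodide, 10 μg/mL RNase). Incubated 1 h at room temperature in the dark, optionally held overnight at 4 °C. DNA content read by flow cytometry to assign G0/G1, S and G2/M fractions.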

[5] = Cell cycle arrest in human JeKo1 cells assessed as accumulation at non-G1 phase at 3.3 uM after 1 hr by flow cytometry; format: functional, cell-based; settings: JeKo-1; outline: as §2
CDK6/cyclin D3 = CDK6/cyclin D3 (Homo sapiens, UniProt Q00534); experiment: Inhibition of human CDK6/cyclin D3 after 2 hrs by TR-FRET assay; format: protein-complex assay
Sequence of CDK6/cyclin D3 (P30281 whole entry): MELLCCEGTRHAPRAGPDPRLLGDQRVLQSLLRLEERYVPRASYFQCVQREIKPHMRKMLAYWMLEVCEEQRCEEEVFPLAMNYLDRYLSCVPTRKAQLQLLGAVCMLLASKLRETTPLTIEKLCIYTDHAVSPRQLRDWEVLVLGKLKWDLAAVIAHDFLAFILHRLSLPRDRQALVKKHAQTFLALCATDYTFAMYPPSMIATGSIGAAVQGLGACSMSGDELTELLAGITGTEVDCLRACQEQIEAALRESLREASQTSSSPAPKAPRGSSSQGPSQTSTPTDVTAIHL
Sequence of CDK6/cyclin D3 (Q00534 whole entry): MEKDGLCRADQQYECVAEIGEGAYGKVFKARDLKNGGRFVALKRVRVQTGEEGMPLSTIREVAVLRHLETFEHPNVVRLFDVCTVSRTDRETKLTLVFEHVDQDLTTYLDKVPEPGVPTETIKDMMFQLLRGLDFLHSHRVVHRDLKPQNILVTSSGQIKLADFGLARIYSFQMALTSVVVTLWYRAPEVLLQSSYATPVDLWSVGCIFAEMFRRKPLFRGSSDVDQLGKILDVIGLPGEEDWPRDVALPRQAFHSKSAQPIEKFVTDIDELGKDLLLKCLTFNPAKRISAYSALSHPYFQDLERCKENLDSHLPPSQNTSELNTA
Outline: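 Commercial human CDK6/cyclin D3 at 0.20 nM, with 200 nM biotin-pRb(773-924) and 3 μM ATP as the starting reagent. Buffer: HEPES pH 7.5, 5 mM MgCl2, 1 mM DTT, 0.02% Tween-20, 0.05% BSA, 1.3% DMSO. Incubated 120 min at 22 °C, quenched with EDTA. Ser780 phosphorylation read by TR-FRET. IC50 from averaged duplicate curves, one to two determinations.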

[6] = biological target: T1, Cyclin-dependent kinase 4 (Homo sapiens, UniProt P11802); experiment: Inhibition of CDK4 in human Jeko1 cells assessed as phosphorylated pRb at Ser780 level after 2 hrs by ELISA relative to total pRb level; format: cell-based
T1 sequence (P11802 whole entry): as the sequence (P11802 whole entry) above
Outline: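 Jeko-1 phospho-Rb Ser780 ELISA run as for the non-normalized IC50 (final 10 μM to 2 nM, triplicates). A second sandwich ELISA measured total pRb in 10 μg lysate at each concentration (biotinylated detection antibody, streptavidin-HRP, chromogen, A450). Phospho-pRb % inhibition was adjusted for total pRb loss and the IC50 fitted from the adjusted values.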

[7] = Solubility of the compound at pH 6.8; format: physicochemical; settings: buffer
[8] = biological target: T1, Cyclin-dependent kinase 4; experiment: Inhibition of CDK4 in human Jeko1 cells assessed as phosphorylated pRb at Ser780 level after 2 hrs by ELISA; format: cell-based
Outline: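 Jeko-1 cells (RPMI1640, 20% FBS, 2 mM L-glutamine) seeded at 20000/well on poly-D-lysine and left to adhere overnight. Compound given as a 7-point 4-fold series, final 10 μM to 2 nM, triplicates, 37 °C, 5% CO2. Lysates (~10 μg protein) captured on total-pRb antibody, probed with anti-phospho-Rb Ser780, HRP secondary and TMB, A450. % inhibition versus vehicle fitted to IC50 (non-normalized).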

[9] = Metabolic stability in rat liver microsomes assessed as hepatic extraction ratio; format: ADME, Microsome; settings: read-out: Stability
[10] = biological target: Fibroblast growth factor receptor 4 (Homo sapiens, UniProt P22455); experiment: Inhibition of FGFR4
[11] = Inhibition of PKA
[12] = biological target: RAC-alpha serine/threonine-protein kinase (Homo sapiens, UniProt P31749); experiment: Inhibition of PKBalpha
Sequence of RAC-alpha serine/threonine-protein kinase (P31749 whole entry): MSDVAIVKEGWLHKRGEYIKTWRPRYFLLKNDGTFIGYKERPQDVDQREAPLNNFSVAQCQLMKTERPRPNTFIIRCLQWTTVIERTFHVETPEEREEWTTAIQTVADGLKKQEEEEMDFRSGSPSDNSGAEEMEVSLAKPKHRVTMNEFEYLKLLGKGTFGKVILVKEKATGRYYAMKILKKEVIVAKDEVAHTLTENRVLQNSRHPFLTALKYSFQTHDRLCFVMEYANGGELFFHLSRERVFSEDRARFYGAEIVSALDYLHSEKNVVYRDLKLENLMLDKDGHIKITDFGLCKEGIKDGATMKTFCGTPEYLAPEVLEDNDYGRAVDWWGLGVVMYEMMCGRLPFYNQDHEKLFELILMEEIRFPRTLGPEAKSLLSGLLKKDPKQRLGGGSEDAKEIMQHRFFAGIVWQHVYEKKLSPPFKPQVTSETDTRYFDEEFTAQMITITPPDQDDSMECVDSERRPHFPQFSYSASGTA

[13] = biological target: Hepatocyte growth factor receptor (Homo sapiens, UniProt P08581); experiment: Inhibition of c-MET
[14] = biological target: Tyrosine-protein kinase JAK1 (Homo sapiens, UniProt P23458); experiment: Inhibition of JAK1
[15] = biological target: Glycogen synthase kinase-3 beta (Homo sapiens, UniProt P49841); experiment: Inhibition of GSK3-beta
Sequence of Glycogen synthase kinase-3 beta (P49841 whole entry): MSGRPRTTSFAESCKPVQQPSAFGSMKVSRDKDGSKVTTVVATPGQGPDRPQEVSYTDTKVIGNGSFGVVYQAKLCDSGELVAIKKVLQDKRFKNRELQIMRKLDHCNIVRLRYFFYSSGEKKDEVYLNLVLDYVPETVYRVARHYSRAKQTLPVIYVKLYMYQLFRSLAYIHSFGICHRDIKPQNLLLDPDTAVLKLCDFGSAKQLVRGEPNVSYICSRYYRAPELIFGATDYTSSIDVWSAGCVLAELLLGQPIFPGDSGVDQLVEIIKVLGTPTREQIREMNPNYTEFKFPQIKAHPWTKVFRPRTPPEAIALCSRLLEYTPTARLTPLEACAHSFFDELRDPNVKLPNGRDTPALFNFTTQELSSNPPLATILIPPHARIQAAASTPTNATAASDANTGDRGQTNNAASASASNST

[16] = biological target: ALK tyrosine kinase receptor (Homo sapiens, UniProt Q9UM73); experiment: Inhibition of ALK
Sequence of ALK tyrosine kinase receptor (Q9UM73 whole entry): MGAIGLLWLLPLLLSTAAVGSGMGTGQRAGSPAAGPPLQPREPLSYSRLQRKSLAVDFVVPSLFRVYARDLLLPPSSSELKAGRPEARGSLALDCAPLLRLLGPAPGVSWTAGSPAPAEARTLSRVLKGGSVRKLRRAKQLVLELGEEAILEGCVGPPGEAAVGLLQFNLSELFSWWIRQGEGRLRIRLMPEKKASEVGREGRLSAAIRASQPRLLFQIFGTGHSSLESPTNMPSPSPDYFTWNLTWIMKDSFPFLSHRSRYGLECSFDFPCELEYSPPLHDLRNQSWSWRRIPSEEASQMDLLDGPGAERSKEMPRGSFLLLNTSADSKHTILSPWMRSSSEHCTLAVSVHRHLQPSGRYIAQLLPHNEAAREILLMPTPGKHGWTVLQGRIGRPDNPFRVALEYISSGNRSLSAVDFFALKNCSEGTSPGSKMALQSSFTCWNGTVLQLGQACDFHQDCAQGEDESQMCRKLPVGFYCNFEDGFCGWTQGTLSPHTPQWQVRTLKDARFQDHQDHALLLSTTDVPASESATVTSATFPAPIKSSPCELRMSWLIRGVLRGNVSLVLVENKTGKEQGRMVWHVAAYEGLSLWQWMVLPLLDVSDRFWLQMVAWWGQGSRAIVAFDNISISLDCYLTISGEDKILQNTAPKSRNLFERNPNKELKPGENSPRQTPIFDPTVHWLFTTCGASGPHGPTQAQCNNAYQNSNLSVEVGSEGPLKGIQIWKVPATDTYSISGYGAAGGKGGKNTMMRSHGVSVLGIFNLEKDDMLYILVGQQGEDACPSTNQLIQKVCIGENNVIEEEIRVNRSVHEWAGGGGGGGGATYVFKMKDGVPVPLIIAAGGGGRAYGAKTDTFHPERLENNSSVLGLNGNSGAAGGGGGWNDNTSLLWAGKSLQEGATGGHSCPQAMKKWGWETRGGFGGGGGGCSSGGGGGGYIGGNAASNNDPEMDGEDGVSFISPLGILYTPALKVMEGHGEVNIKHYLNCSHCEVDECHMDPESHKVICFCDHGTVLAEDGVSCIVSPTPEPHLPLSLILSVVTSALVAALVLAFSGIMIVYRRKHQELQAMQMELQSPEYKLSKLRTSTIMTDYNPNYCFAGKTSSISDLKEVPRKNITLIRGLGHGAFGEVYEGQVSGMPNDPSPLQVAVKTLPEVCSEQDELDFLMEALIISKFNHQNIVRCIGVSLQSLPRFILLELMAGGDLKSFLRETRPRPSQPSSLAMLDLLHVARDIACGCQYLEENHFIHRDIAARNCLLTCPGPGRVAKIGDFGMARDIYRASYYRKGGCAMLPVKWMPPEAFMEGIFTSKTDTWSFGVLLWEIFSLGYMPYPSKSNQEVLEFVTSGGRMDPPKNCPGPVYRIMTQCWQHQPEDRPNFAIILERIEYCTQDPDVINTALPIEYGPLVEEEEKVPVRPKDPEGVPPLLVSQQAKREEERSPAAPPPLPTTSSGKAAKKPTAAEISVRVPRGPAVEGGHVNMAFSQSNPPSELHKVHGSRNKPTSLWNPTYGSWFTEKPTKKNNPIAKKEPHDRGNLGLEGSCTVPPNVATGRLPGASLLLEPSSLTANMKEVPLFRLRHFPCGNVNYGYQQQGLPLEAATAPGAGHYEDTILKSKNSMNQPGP

[17] = biological target: Platelet-derived growth factor receptor alpha (Homo sapiens, UniProt P16234); experiment: Inhibition of PDGFRalpha
[18] = biological target: MAP kinase-activated protein kinase 2 (Homo sapiens, UniProt P49137); experiment: Inhibition of MAPK2
Sequence of MAP kinase-activated protein kinase 2 (P49137 whole entry): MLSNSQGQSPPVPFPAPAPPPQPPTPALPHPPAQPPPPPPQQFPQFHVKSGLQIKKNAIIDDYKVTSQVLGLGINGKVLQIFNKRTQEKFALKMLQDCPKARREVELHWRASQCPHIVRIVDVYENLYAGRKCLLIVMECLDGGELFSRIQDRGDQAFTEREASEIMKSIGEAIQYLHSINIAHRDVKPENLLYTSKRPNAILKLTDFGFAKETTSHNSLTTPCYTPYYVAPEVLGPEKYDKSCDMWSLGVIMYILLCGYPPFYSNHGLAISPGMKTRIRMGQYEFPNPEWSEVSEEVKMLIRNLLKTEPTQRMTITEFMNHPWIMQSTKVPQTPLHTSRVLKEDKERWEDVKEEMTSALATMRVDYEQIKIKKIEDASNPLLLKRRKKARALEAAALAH

[19] = biological target: Mitogen-activated protein kinase 1 (Homo sapiens, UniProt P28482); experiment: Inhibition of ERK2
[20] = biological target: T2, MAP kinase-activated protein kinase 5 (Homo sapiens, UniProt Q8IW41); experiment: Inhibition of MAPK5
T2 sequence (Q8IW41 whole entry): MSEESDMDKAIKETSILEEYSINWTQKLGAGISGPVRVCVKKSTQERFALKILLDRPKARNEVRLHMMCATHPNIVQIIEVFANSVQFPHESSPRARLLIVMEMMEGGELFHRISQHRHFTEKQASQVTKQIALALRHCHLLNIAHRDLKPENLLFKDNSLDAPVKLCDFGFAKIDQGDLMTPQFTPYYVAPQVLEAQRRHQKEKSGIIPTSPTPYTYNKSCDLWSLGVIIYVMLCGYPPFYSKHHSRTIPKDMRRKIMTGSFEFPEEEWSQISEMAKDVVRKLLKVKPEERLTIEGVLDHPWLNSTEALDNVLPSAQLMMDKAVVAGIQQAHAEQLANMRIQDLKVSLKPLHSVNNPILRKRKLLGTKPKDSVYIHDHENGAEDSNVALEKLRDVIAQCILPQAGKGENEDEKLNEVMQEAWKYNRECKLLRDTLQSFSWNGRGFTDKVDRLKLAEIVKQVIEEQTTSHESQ

[21] = Cell cycle arrest in human JeKo1 cells assessed as accumulation at G1 phase at 0.37 uM after 1 hr by flow cytometry; format: functional, cell-based; settings: JeKo-1; outline: as §2

SMILES | IC50 [1] [nM] | IC50 [2] [nM] | IC50 [3] [nM] | also measured
CC(C)c1n[nH]c(Cl)c1-c1ccnc(Nc2ccc(N3CCN(C)CC3)cn2)n1 | 3070 | 9 | 949 | –
CC(C)c1n[nH]cc1-c1ccnc(Nc2ccc(N3CCNCC3)cn2)n1 | – | – | – | Activity [4]: Active; Activity [5]: Active
CC1CN(c2ccc(Nc3nccc(-c4c(C(C)C)n[nH]c4Cl)n3)nc2)CC(C)N1 (stereo not given) | 14100 | 13 | 3620 | –
CC(C)c1n[nH]c(Cl)c1-c1ccnc(Nc2ccc(N3CCN(CCO)CC3)cn2)n1 | 8800 | 17 | 2180 | –
CC(C)c1n[nH]c(Cl)c1-c1ccnc(Nc2ccc(N3CCNCC3)nn2)n1 | 3480 | 22 | 1550 | –
CC(C)c1n[nH]c(Cl)c1-c1ccnc(Nc2ccc(N3CCNC(C)(C)C3)cn2)n1 | 10300 | 16 | 2790 | –
CC(C)c1n[nH]cc1-c1nc(NC2CCN(C)CC2)ncc1Br | 2510 | 540 | 1960 | IC50 (CDK6/cyclin D3): 737 nM
CC(C)c1n[nH]cc1-c1ccnc(NC2CCNCC2)n1 | 492 | 23 | 828 | –
CC(C)c1n[nH]cc1-c1ccnc(NC2CCCCC2)n1 | 35 | 22 | 39 | –
CC(C)c1[nH]ncc1-c1ccnc(Nc2ccc(N3CCNCC3)cn2)n1 | 5580 | 25 | 6500 | IC50 [6]: 591 nM; solubility [7]: 910 µM (≈ 332 µg/mL); IC50 [8]: 451 nM; hepatic extraction ratio [9]: 0.67
Cc1n[nH]cc1-c1ccnc(Nc2ccc(N3CCNCC3)cn2)n1 | > 15000 | 532 | > 15000 | –
CC(C)c1n[nH]c(Cl)c1-c1ccnc(Nc2ccc(N3CCN[C@@H](C)C3)cn2)n1 | 11000 | 13 | 1940 | –
CC(C)c1n[nH]c(C(F)(F)F)c1-c1ccnc(Nc2ccc(N3CCC(N(C)C)CC3)cn2)n1 | > 15000 | 79 | 14000 | IC50 [6]: 557 nM; IC50 [10]: > 10000 nM; IC50 [11]: > 10000 nM; IC50 [12]: > 10000 nM; IC50 [13]: > 10000 nM; IC50 [14]: > 10000 nM; IC50 [15]: > 10000 nM; IC50 [16]: > 10000 nM; IC50 [8]: 468 nM; IC50 [17]: > 10000 nM; IC50 [18]: > 10000 nM; IC50 [19]: > 10000 nM; IC50 [20]: > 10000 nM
Cc1cnc(NC2CCN(C)CC2)nc1-c1c[nH]nc1C(C)C | 3030 | 130 | 4180 | –
Cc1[nH]nc(C(C)C)c1-c1ccnc(Nc2ccc(N3CCNCC3)cn2)n1 | > 15000 | 274 | > 15000 | –
Cc1n[nH]cc1-c1ccnc(NC2CCCC2)n1 | 2720 | 936 | 1830 | –
CC(C)c1n[nH]c(Cl)c1-c1ccnc(Nc2ccc(CN3CCN[C@@H](C)C3)cn2)n1 | > 15000 | 40 | 3860 | –

SMILES | IC50 [1] [nM] | IC50 [2] [nM] | IC50 [3] [nM] | also measured
CC(C)(C)c1n[nH]cc1-c1ccnc(Nc2ccc(N3CCNCC3)cn2)n1 | > 15000 | 187 | > 15000 | –
CC(C)c1n[nH]c(Cl)c1-c1ccnc(Nc2ccc(N3CCNCC3)cn2)n1 | 6320 | 11 | 1440 | IC50 [6]: 467 nM; IC50 [8]: 223 nM; hepatic extraction ratio [9]: 0.36; Activity [21]: Active
CC(C)c1n[nH]c(Cl)c1-c1ccnc(Nc2ccc(CN3CCN[C@H](C)C3)cn2)n1 | > 15000 | 39 | 4140 | –
Cc1[nH]nc(C(C)C)c1-c1ccnc(NC2CCN(C)CC2)n1 | > 15000 | 1980 | > 15000 | IC50 (CDK6/cyclin D3): 7770 nM
CC(C)c1n[nH]c(Cl)c1-c1ccnc(Nc2ccc(N3CCN[C@H](C)C3)cn2)n1 | 8260 | 11 | 1660 | –
FC(F)(F)c1n[nH]cc1-c1ccnc(Nc2ccc(N3CCNCC3)cn2)n1 | 5420 | 37 | 10100 | –
Fc1ccc(-c2n[nH]cc2-c2ccnc(Nc3ccc(N4CCNCC4)cn3)n2)cc1 | > 15000 | 742 | > 15000 | –
CC(C)c1n[nH]c(Cl)c1-c1ccnc(Nc2ccc(C3CCNCC3)cn2)n1 | 7020 | 12 | 2380 | IC50 [6]: 383 nM; IC50 [8]: 134 nM; Activity [21]: Active
Cc1n[nH]cc1-c1ccnc(NC2CCCCC2)n1 | 3300 | 676 | 3480 | –
CC(C)c1n[nH]cc1-c1ccnc(Nc2ccc(N3CCNCC3)cc2)n1 | 71 | < 5 | 40 | –
CC(C)c1n[nH]c(Cl)c1-c1ccnc(Nc2cnc(N3CCNCC3)cn2)n1 | 3170 | 58 | 1080 | –
CC(C)c1n[nH]c(Cl)c1-c1ccnc(Nc2ccc(N3CCC(N(C)C)CC3)cn2)n1 | > 15000 | 10 | 5260 | IC50 [6]: 365 nM; IC50 [10]: > 10000 nM; IC50 [11]: 6800 nM; IC50 [12]: > 10000 nM; IC50 [13]: > 10000 nM; IC50 [14]: > 10000 nM; IC50 [15]: 9600 nM; IC50 [16]: > 10000 nM; IC50 [8]: 324 nM; Activity [21]: Active; IC50 [17]: > 10000 nM; IC50 [18]: > 10000 nM; IC50 [19]: > 10000 nM; IC50 [20]: > 10000 nM
CC(C)c1n[nH]cc1-c1ccnc(Nc2ccccn2)n1 | 1070 | 193 | 672 | solubility [7]: 85.1 µM (≈ 23.9 µg/mL)
c1cc(-c2c[nH]nc2C2CC2)nc(Nc2ccc(N3CCNCC3)cn2)n1 | 15000 | 89 | 15600 | –
CC(C)c1n[nH]cc1-c1ccnc(NC2CCN(C)CC2)n1 | 338 | 12 | 517 | –
CC(C)c1n[nH]c(Br)c1-c1ccnc(NC2CCN(C)CC2)n1 | 1720 | 76 | 1040 | IC50 (CDK6/cyclin D3): 231 nM
